Compound activity deposited in PubChem by several laboratories.
An excerpt weighted towards active compounds, which were near 4.9% of everything screened.
FLuc stim CS – affects firefly luciferase, flagging false hits in luciferase stimulation screens; P08659; ATPlite luciferase biochemical, luminescence, 10 min; 0 = ATP-free wells, 1 = DMSO control; activation factor at 10 µM; 200,000 tested, under 10 active;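 active = luciferase activation factor, scaled between plate controls, of at least 2 with compound at 10 µM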
Target sequence (P08659 whole entry, looked up): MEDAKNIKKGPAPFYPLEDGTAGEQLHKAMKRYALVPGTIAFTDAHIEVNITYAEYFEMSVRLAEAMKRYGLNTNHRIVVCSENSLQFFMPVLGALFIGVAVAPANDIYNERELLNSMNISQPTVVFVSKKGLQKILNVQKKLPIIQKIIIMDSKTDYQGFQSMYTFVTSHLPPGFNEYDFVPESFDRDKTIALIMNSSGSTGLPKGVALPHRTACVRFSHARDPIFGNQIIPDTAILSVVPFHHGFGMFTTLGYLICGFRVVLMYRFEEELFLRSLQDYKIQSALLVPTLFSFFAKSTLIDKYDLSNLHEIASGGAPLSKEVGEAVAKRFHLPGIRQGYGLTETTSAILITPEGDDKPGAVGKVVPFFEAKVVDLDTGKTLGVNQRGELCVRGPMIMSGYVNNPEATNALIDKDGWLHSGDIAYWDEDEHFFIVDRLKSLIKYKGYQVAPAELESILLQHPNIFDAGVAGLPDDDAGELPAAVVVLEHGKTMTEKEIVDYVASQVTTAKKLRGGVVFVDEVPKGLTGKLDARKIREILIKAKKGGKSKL
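System: luciferase plus luciferin reagent, cell-free; medium: PBS as buffer for the ATP substrate; dosing: test compounds dosed from 2 mM stocks in 100% DMSO; timing: 10 min post-reagent at room temperature; measured by: luminescence measurement of luciferase light output; evaluation: luciferase activation, seen as luminescence increase over controls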
STAT3 activator – increases IL-6 driven STAT3 reporter signal; U3A cells, IL-6 STAT3-luciferase reporter, luminescence; 100% = signal with IL-6 EC80 alone; hit rate 0.91% among 190,000; AID 871; activation (% of control), % at 5.6 µM;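 active = activation above the screen-wide mean of compound activation plus 3 SD, cut at about 130% in these data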;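 also: 0% = background luminescence of wells with medium and substrate only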
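Material: STAT3-luciferase reporter U3A cells. Controls: IL-6-treated wells, 100% activation. Read-out: % activation versus median of IL-6-stimulated wells. Probe or stimulus: IL-6 stimulus at 33 ng/mL final. Timing: compound 1 h, then IL-6 6 h at 37 °C. Signal: reporter luminescence signal.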
STAT1 act – activators of IFN-gamma induced STAT1 signaling; hit rate 2.6% among 200,000; AID 932; activation (% of control), % at 5.5 µM; NIH 3T3 STAT1-luciferase reporter, luminescence; 100% = IFN-gamma alone, no compound;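 active = activation above the screen-wide mean activation plus 3 SD, cut at about 130% in these data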;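 also: raw ratio to IFN-gamma control signal so 100% means no change and 0% no light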
FLuc inh counter – counter-screen for luciferase assay inhibitors: firefly luciferase inhibition; P08659; ATPLite firefly luciferase biochemical luminescence, 10 min; inhibition, % at 10 µM; hit rate 1.5% among 200,000;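 active = inhibition above about 50% when tested at 10 µM, limit read from the data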
STAT1 blocker – inhibitors of IFN-gamma induced STAT1 signaling; inhibition, % at 5.5 µM; hit rate 0.35% among 200,000; NIH 3T3 STAT1-luciferase reporter, luminescence;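 active = inhibition above a set limit, the mean inhibition across all tested compounds plus 3 SD, cut at about 34% in these data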;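 also: 0% = IFN-gamma with DMSO and 100% = IFN-gamma with 300 µM nifuroxazide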
STAT3 blocker – reduces IL-6 driven STAT3 reporter signal; U3A cells, IL-6 STAT3-luciferase reporter, luminescence; host cell line lacks STAT1; inhibition, % at 5.5 µM; hit rate 0.89% among 190,000; AID 862;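 active = inhibition above the mean inhibition across all screened compounds plus 3 SD, cut at about 44% in these data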;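 also: 0% = DMSO only wells and 100% = 100 µM nifuroxazide control wells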
* hit, by the source's call; . = no result given.

SMILES | FLuc stim CS | STAT3 activator | STAT1 act | FLuc inh counter | STAT1 blocker | STAT3 blocker
CCC(=O)N(CCc1ccc(OC)c(OC)c1)Cc1cc2ccc(C)cc2n2nnnc12 | 1 | 98 | 106 | -4 | -7 | 7
Cc1cc(C(=O)Nc2cnc3ccccc3c2)ccc1[N+](=O)[O-] | 1 | 80 | 137* | -1 | -40 | 29
O=C(NC1=NCCS1)c1cc(-c2ccc(F)cc2)nc2ccccc12 | 0.9 | 99 | 104 | 13 | -2 | -1
O=C1/C(=C/c2cccs2)Cc2ccccc21 | 0.4 | 98 | 111 | 58* | -12 | -2
CC1CC1C(=O)OCc1cc(=O)n2cc(Br)ccc2n1 (stereo not drawn) | 0.9 | 84 | 136* | 11 | -39 | 20
CC(=O)Nc1ccc2nc(-c3cccs3)[nH]c2c1 | 0.5 | 99 | 124 | 52* | -26 | 2
COc1ccc(-n2c(C)cc(/C=C(\C#N)C(=O)NCc3ccco3)c2C)cc1 | 1.1 | 104 | 112 | -8 | -13 | -6
CCOC(=O)C(C(=O)Nc1cccc(C)n1)C1CCCCC1 (stereo not drawn) | 1.1 | 104 | 104 | -6 | -5 | -2
O=C(c1ccccc1)n1ccn(-c2ccccc2)c1=S | 1.1 | 88 | 93 | -6 | 7 | 18
COc1ccc(-c2nn(-c3ccccc3)cc2/C=N/NC(=O)c2ccc3c(c2)OCO3)cc1 | 1.1 | 90 | 110 | -10 | -11 | 19
O=C(CCN1CCOCC1)NNC(=S)NC(=O)c1ccccc1 | 1 | 98 | 101 | 0 | -3 | 8
Cc1ccc(/C=C/c2nnc(-c3cccc(C)c3)o2)cc1 | 1 | 99 | 106 | -2 | -6 | 6
O=C(Nc1ccc2nn(-c3ccccc3)nc2c1)c1cccs1 | 1 | 93 | 136* | 5 | -40 | 12
CN=c1scc(C)n1/N=C/c1cc(Br)c(O)c(OC)c1 | 1 | 123 | 103 | 2 | -3 | -24
COc1cc(C=O)ccc1OCCOCCOc1ccccc1Cl | 1 | 100 | 95 | 0 | 5 | 8
CC(C)CC(C(=O)OCC(=O)c1c(N)n(C)c(=O)n(C)c1=O)N1C(=O)C2CC=CCC2C1=O (stereo not drawn) | 1.1 | 95 | 104 | -6 | -4 | 6
Cc1cc(C(=O)COC(=O)c2ccc[nH]c2=O)c(C)n1-c1ccccc1 | 0.1 | 59 | 68 | 91* | 36* | 49*
CCOC(=O)c1cc(C#N)c(SCc2ccc(C#N)cc2)nc1C | . | 136* | 104 | . | -4 | -36
C=CCNC(=O)CC1Nc2c3ccccc3nc(=S)n2C1=O (stereo not drawn) | 1 | 99 | 103 | -2 | -3 | 3
O=C(COC(=O)c1ccccn1)c1ccc(Br)cc1 | 0.4 | 98 | 102 | 63* | -1 | 9
O=C(CCc1ccccc1)Nc1ccc2c(c1)OCCO2 | 0.7 | 102 | 145* | 34 | -50 | 1
COc1cc(/C=N/Nc2cccc(C)c2)ccc1OC(=O)c1ccco1 | 1 | 97 | 95 | -4 | 5 | 6
Cc1ccc(S(=O)(=O)N(C)CCCC(=O)Nc2ccc(C)cc2C)cc1 | 1.1 | 96 | 96 | -8 | 4 | 4
CCc1cccc(NC(=S)N2CCC(c3ccccc3)C2)c1 (stereo not drawn) | 0.9 | 109 | 126 | 8 | -27 | -4
COc1ccc(NC(=O)CSc2nc(N)c3cc4c(nc3n2)CCCC4)cc1 | 0.4 | 110 | 106 | 62* | -6 | -6
Cc1cc(C(=O)COc2cccnc2[N+](=O)[O-])c(C)n1Cc1ccco1 | 1 | 92 | 89 | 4 | 11 | 12
S=C(Nc1ccccc1Cl)N1CCCCCC1 | 1.1 | 96 | 109 | -7 | -9 | 10
O=c1[nH]c2ccccc2c2nc3ccccn3c12 | 0.5 | 126 | 115 | 54* | -15 | -27
Cc1c(/C=C/C(=O)c2ccc(O)cc2)cnn1C | 0.4 | 111 | 108 | 58* | -9 | -15
